The whole screen tested about 190,000 compounds, of which about 200 (0.11%) were called active. The sample as a whole holds a higher share of actives than the screen did. Values without a mark were called inactive.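 Rule for the calls: active = inhibition above 80%; inactive = the rest.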

For this test, the target named is Broad substrate specificity ATP-binding cassette transporter ABCG2 (Homo sapiens) (UniProt Q9UNQ0). As to the kind of experiment: ABCG2 efflux pump inhibitors, primary screen, multiplex with ABCB1, IgMXP3 cells, flow cytometry (AID 1325).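 Note: 0% = DMSO and 100% = nicardipine control wells.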 Conditions: JC-1 efflux, at 6.6 µM, hits give high values. In short, it runs like this: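 Test system: IgMXP3 cells (ABCG2) mixed with DDAO far-red-labelled CCRF-Adr cells (ABCB1). Reagent: JC-1 transporter substrate. Compound dosing: single test compound dose, 6.6 µM final. Times: 10 min compound exposure, 25 °C. Detection: flow cytometry of retained JC-1 fluorescence. Read-out basis: efflux inhibition in percent versus controls. Controls: nicardipine and DMSO wells.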
Sequence of Broad substrate specificity ATP-binding cassette transporter ABCG2 (Homo sapiens) (Q9UNQ0 whole entry, looked up): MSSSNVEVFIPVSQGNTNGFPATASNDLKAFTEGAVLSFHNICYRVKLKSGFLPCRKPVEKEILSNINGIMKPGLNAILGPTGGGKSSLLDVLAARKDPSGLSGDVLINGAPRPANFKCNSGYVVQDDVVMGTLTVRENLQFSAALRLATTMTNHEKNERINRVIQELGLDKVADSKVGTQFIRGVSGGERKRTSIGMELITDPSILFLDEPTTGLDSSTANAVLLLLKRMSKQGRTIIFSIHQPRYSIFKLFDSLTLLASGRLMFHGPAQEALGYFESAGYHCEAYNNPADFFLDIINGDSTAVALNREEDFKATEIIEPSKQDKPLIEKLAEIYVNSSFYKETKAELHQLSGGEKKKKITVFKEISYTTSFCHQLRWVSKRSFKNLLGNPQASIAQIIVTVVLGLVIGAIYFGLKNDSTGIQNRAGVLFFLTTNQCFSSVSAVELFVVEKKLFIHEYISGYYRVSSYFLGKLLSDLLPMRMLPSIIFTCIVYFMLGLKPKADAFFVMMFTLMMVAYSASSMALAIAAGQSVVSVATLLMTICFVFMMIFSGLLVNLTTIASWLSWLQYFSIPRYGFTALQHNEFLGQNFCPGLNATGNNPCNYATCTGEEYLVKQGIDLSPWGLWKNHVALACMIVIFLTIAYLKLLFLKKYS
What is called inhibition is the relative decrease from the control value, in per cent. As to `COc1ccccc1NC(=O)/C=C/C(=O)O`, the inhibition is 3.21%. Take `O=C(COc1ccc(S(=O)(=O)N2CCCCC2)cc1)NCc1ccccn1`: the inhibition was 1.47%. As for `O=c1c(-c2ccccc2)coc2cc(O)ccc12`, the inhibition is 2.5%. With `O=S(=O)(Nc1ncccn1)c1ccc(NS(=O)(=O)c2cccc(Cl)c2Cl)cc1`, the inhibition was 0.94%. With `CNC(=O)c1ccsc1NC(=O)c1ccc(S(=O)(=O)N2CCc3ccccc32)cc1`, the inhibition is 0.15%. Regarding `O=C(N/C(=C\c1ccc(F)cc1)C(=O)N1CCCCCC1)c1ccccc1`, the inhibition was 0.94%. `C=CCC1(CC=C)CCCN1C(=O)CC1C(=O)NCCN1Cc1ccccc1OC` (configuration not stated): the inhibition was 4.22%.

As to `O=C(N/N=C/c1cc([N+](=O)[O-])ccc1O)/C(=C\c1cccs1)NC(=O)c1ccccc1`, the inhibition is -3.14%. Consider `CCN(C(=O)CSc1nnc2ccccn12)C1CCS(=O)(=O)C1` (configuration not stated), for which the inhibition is 6.4%. On to `CC(CNc1ccc([N+](=O)[O-])c2cccnc12)Nc1c([N+](=O)[O-])cc(C(F)(F)F)cc1[N+](=O)[O-]` (configuration not stated), for which the inhibition was 23.1%. Regarding `Cn1c(=O)c2c(nc(N/N=C/c3cccs3)n2Cc2ccc(Br)cc2)n(C)c1=O`, the inhibition was 8.74%.

In the case of `COc1ccc(-c2cn(-c3ccc(OC)cc3)c(=S)[nH]2)cc1`, the inhibition is 6.92%.

For `COc1ccc(C(=O)Nc2ccc(-n3nncc3C(C)(C)C)cc2)cc1`, the inhibition is 1.71%. Take `NS(=O)(=O)c1ccc(NC(=O)COC(=O)c2ccco2)cc1`: the inhibition was 10%. `CCCOC(=O)Nc1sc2c(c1C(=O)OCC)CCC2`: the inhibition is 31.4%. On to `CCC(CC)c1nnc(NC(=O)c2nn(C)c(=O)c3ccccc23)s1`, for which the inhibition was 6.7%.

For the compound `CN(C)c1ccc(/C=N/Nc2cc(N3CCOCC3)nc(N3CCOCC3)n2)cc1`, the inhibition is 5.63%.

Turning to `CCc1nnc(NC(=O)CSc2nc(SC)ns2)s1`, the inhibition is 1.21%. Regarding `COc1cccc(/C(C)=N/Nc2ncc(Cl)cc2Cl)c1`, the inhibition is 16.5%. Consider `Cc1ccc(C)c(NS(=O)(=O)c2ccc(OCC(=O)NCc3cccnc3)cc2)c1`, for which the inhibition is 0.12%. To `Cc1c(C(=O)NCCCc2ccccc2)cccc1[N+](=O)[O-]` belongs 5.18%; to `Brc1ccc(-c2csc(N/N=C/c3cccnc3)n2)cc1`, -0.01%; to `CC(C)N(C)C(=O)CCc1nnc(CCc2c[nH]c3ccccc23)o1`, 5.03%.

Consider `COc1ccc(Cl)cc1N(CC(=O)N/N=C/c1ccc(OCC(N)=O)cc1)S(C)(=O)=O`, for which the inhibition is 8.83%. For `O=C(Cn1ncc(N2CCCC2)c(Br)c1=O)c1ccc(Cl)cc1`, the inhibition is 8.74%.

Turning to `CCn1nc(C)cc1C(=O)N1CCCC(C(=O)c2cccc(OC)c2)C1` (configuration not stated), the inhibition was -0.58%. For the compound `COc1ccc(CN(C)C(C)C(=O)NC2CCCc3ccccc32)cc1` (configuration not stated), the inhibition is 6.36%. In the case of `O=C(O/N=C(/c1ccccc1)c1ccncc1)c1ccccc1[N+](=O)[O-]`, the inhibition is 4.1%.

For `Cc1cc(OC(=O)c2ccccc2Cl)ccc1N1C(=O)CCC1=O`, the inhibition is 21.3%.

Consider `COc1ccc(C(=O)COC(=O)c2nn(C)c(=O)c3ccccc23)c(OC)c1`, for which the inhibition was 8.17%. For `O=C(NCc1ccccn1)c1cc(Br)ccc1Cl`, the inhibition was 2.2%.

For `Cc1cc(C(=O)N/N=C\C(Br)=C\c2ccccc2)c(C)o1`, the inhibition is 2.48%. To `COc1cccc2cc(/C(C)=N/NC(=O)c3ccco3)oc12` belongs 6.63%; to `CSc1ccc(CN2C(=O)NC3(CCCCCC3)C2=O)cc1`, -1.59%; to `N#C/C(=C/c1ccc(N2CCOCC2)o1)C(=O)N1CCOCC1`, 7.86%. Consider `COc1cccc(C2CC(c3ccccc3)=NN2S(=O)(=O)c2ccccc2)c1OC` (configuration not stated), for which the inhibition is 5.72%.

Take `CCOC(=O)c1sc(/N=C/C2=C(O)CC(C)(C)CC2=O)c(C(=O)OCC)c1C`: the inhibition is 3.82%.

As to `CN(Cc1ccccc1)C(=O)CCc1ccccc1`, the inhibition was 1.98%. Regarding `CC(C)C(c1nnnn1C(C)(C)C)N1CCN(Cc2cccnc2)CC1` (configuration not stated), the inhibition is 1.7%. To `O=C(CCCOc1ccc(Cl)cc1Cl)NNC(=O)C1CCC1` belongs 8.42%; to `O=C(Nc1ccc(Br)c2cccnc12)c1ccc(Cn2cc([N+](=O)[O-])cn2)o1`, 1.01%.

As for `COCCNC(=O)CCCn1c(=O)c2ccccc2n(Cc2cccc([N+](=O)[O-])c2)c1=O`, the inhibition was 3.38%.

On to `Cc1cc(C)c2[nH]c(=O)c(CN(Cc3ccccc3)C(=S)NCCCN(C)C)cc2c1`, for which the inhibition is 54.5%. Regarding `COCCCNC(=O)/C=C/c1ccc(OCc2c(F)cccc2Cl)cc1`, the inhibition was 3.58%. In the case of `O=C(Oc1cccc(N2C(=O)C3C4c5ccccc5C(c5ccccc54)C3C2=O)c1)c1ccco1` (configuration not stated), the inhibition was 0.99%. As to `C/C(=N\Nc1ncc(Cl)cc1Cl)c1ccc(S(=O)(=O)NCc2ccco2)cc1`, the inhibition is 81.6% (active).

With `O=C(CC(=O)N/N=C\c1ccc(F)cc1)NCCc1ccccc1`, the inhibition was 1.18%.

Take `O=C(NCc1ccccc1Cl)C1CCC(CNc2c(N3CCCCC3)c(=O)c2=O)CC1` (configuration not stated): the inhibition is 0%.

With `COc1ccc(OCCNS(=O)(=O)Cc2ccccc2)cc1`, the inhibition is 2.18%. With `CCNC(=O)CC1C(=O)N(c2ccc(OC)cc2)C(=S)N1CCc1ccncc1` (configuration not stated), the inhibition is -0.76%. For the compound `CCO/N=C(/C)c1c(O)cc(-c2ccccc2)n(-c2ccccc2)c1=O`, the inhibition was 32.1%. Take `COc1ccccc1NC(=S)N1CCC(NC(=O)C23CC4CC(CC(C4)C2)C3)CC1`: the inhibition is -0.01%. Take `CC(CO)NCC12CC3CC(CC(C3)C1)C2` (configuration not stated): the inhibition is -2.66%.

Regarding `Cn1c(CCC(=O)OCC(=O)NCc2ccccc2Cl)nc(=O)c2ccccc21`, the inhibition was 1.08%. As for `COc1ccccc1-c1nnc(NC(=O)c2ccc3ncsc3c2)o1`, the inhibition was -4.46%.

With `O=C(NC1CC1)C1CCCN(C(=O)NC2CCCCC2)C1` (configuration not stated), the inhibition is 6.29%. Take `CC(C)n1c(-c2ccncc2)n[nH]c1=S`: the inhibition was 0.69%. To `CC(CCn1cccn1)NC(=O)CCc1nnc(CCc2ccccc2)o1` (configuration not stated) belongs -0.02%.

Regarding `Cc1ccc(OCC(=O)NNC(=S)NCc2ccccc2)cc1`, the inhibition is -1.33%. In the case of `Cc1ccc(NC(=O)C2(N3CCC3=O)CCCCC2)cc1`, the inhibition was 0.01%.

With `COc1ccccc1CN(C)c1nnnn1-c1ccccc1`, the inhibition is -0.06%. For the compound `COc1ccc(CN(C)Cc2nc3cc(OC)c(OC)cc3c(=O)[nH]2)c(OC)c1`, the inhibition is 3.26%. On to `CC(=O)N1CCc2cc(Br)cc(S(=O)(=O)CCC(=O)Nc3c(C)n(C)n(-c4ccccc4)c3=O)c21`, for which the inhibition is -0.95%. With `CCn1nc(C)c(/C=N/NC(=O)Cc2ccc(Cl)cc2)c1C`, the inhibition is 9.46%. For `CCCCn1c(=O)c(CCC(=O)OCC(=O)Nc2ccc(C)c(Cl)c2)nc2ccccc21`, the inhibition was 2.45%. Take `S=c1[nH]nc(NCCc2ccccc2)s1`: the inhibition is 0.35%. Turning to `CC1(C)CC(=O)C2=C(C1)Nc1cc(C(=O)c3ccccc3)ccc1NC2c1ccccn1` (configuration not stated), the inhibition was 1.87%. For `C=CCNC(=O)CC12CC3CC(C1)CC(CC(=O)NCC=C)(C3)C2`, the inhibition is 0.78%. As to `Cc1nc2nc[nH]n2c(=O)c1C/C=C/c1ccccc1`, the inhibition is 0.18%. As for `O=C(NNC1=NCCC1)c1cccc(S(=O)(=O)N2CCCCC2)c1`, the inhibition was -6.82%.

As for `CC(C)(C)n1nc2c(c1NC(=O)c1cc3ccccc3o1)CSC2`, the inhibition was 0.23%.

Take `C/C(=N/O)c1ccc(N2C(=O)C3C4C=CC(C3C2=O)C2C3C(=O)N(c5ccc(/C(C)=N/O)cc5)C(=O)C3C42)cc1` (configuration not stated): the inhibition was -1.72%. In the case of `CC(=O)c1ccc(NC(=O)Nc2ccc([N+](=O)[O-])cc2C)cc1`, the inhibition is 28.4%. For the compound `COCCCNC(=O)CNC(=S)N(Cc1cc(OC)c(OC)c(OC)c1)C1CCCC1`, the inhibition is -0.12%. As for `O=[N+]([O-])c1ccc2[nH]c3c(c2c1)CCCC3O` (configuration not stated), the inhibition was 14.8%. For `Cc1ccc2c(c1)C(O)(CC(=O)c1cccc(-n3cccc3)c1)C(=O)N2` (configuration not stated), the inhibition was 16.3%. For the compound `Cc1nnsc1C(=O)Nc1cccc(Cl)c1C`, the inhibition is 10.7%. For the compound `COc1ccc(N2C(=O)/C(=C\c3ccco3)N=C2SCC(N)=O)cc1Cl`, the inhibition was 0.72%. As for `Cc1ccc(NS(=O)(=O)c2cccs2)cc1S(=O)(=O)N1CCCCCC1`, the inhibition is 0.74%. As to `Cc1cc(NC(=O)CSc2nc3cc(Cl)ccc3c(=O)n2Cc2ccco2)no1`, the inhibition is 5.22%.

As to `Cc1ccc(O)c(NC(=S)NC(=O)COc2ccc(Br)cc2)c1`, the inhibition is 3.88%.

For `CCOC(=O)CNc1nc2ccccc2n2c(C)nnc12`, the inhibition is 4.58%. `Cc1c(Br)c([N+](=O)[O-])nn1CC(=O)N1CCN(Cc2ccccc2)CC1`: the inhibition is 2.55%. With `CCOC(=O)c1sc(=NC(=O)/C=C/c2cccs2)n(C)c1C`, the inhibition is 2.28%. Take `O=C(Nc1ccc(C(=O)O)cc1)/C(=C/c1ccc([N+](=O)[O-])cc1)NC(=O)c1ccccc1`: the inhibition was 2.36%. For `Cc1cccc(N2C(=O)SC(SC(=Nc3ccccc3)Nc3ccccc3)C2=O)c1` (configuration not stated), the inhibition is 0.89%. `C[N+]1(CC(O)COc2ccccc2)CCN(C(=O)c2ccc([N+](=O)[O-])cc2)CC1` (configuration not stated): the inhibition was 4.9%.

The record behind these values is PubChem BioAssay AID1325 (NMMLSC, 2008).
